Data taken from ChEMBL document CHEMBL1828568, “Novel imaging agents for β-amyloid plaque based on the N-benzoylindole core” (Bioorg Med Chem Lett, 2011).

What was measured:
[1] = Octanol-phosphate buffer partition coefficient, log D of the compound at pH 7.4; assay type: physicochemical
Method in brief: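 Radioiodinated tracer partitioned between n-octanol and PBS at pH 7.4; log D reported as mean ± SD.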

Blood [2] = assay: Biodistribution in Kunming mouse blood at 1 uCi, iv after 2 mins by gamma counting; assay type: ADME, organism-based; settings: in vivo
Method in brief: (§1)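 125I-labeled tracer given intravenously to normal mice. Organs and blood were sampled at 2, 15, 30, 60, 120 and 240 min after injection. Uptake is expressed as % ID/g, averaged over 5 mice ± SD.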

Blood [3] = assay: Biodistribution in Kunming mouse blood at 1 uCi, iv after 15 mins by gamma counting; assay type: ADME, organism-based; settings: in vivo, 0.25 h; method in brief: as §1
Blood [4] = assay: Biodistribution in Kunming mouse blood at 1 uCi, iv after 30 mins by gamma counting; assay type: ADME, organism-based; settings: in vivo, 0.5 h; method in brief: as §1
Blood [5] = assay: Biodistribution in Kunming mouse blood at 1 uCi, iv after 60 mins by gamma counting; assay type: ADME, organism-based; settings: in vivo, 1 h; method in brief: as §1
Blood [6] = assay: Biodistribution in Kunming mouse blood at 1 uCi, iv after 120 mins by gamma counting; assay type: ADME, organism-based; settings: in vivo, 2 h; method in brief: as §1
Blood [7] = assay: Biodistribution in Kunming mouse blood at 1 uCi, iv after 240 mins by gamma counting; assay type: ADME, organism-based; settings: in vivo, 4 h; method in brief: as §1
Brain [8] = assay: Biodistribution in Kunming mouse brain at 1 uCi, iv after 2 mins by gamma counting; assay type: ADME, organism-based; settings: in vivo; method in brief: as §1
Brain [9] = assay: Biodistribution in Kunming mouse brain at 1 uCi, iv after 15 mins by gamma counting; assay type: ADME, organism-based; settings: in vivo, 0.25 h; method in brief: as §1
Brain [10] = assay: Biodistribution in Kunming mouse brain at 1 uCi, iv after 30 mins by gamma counting; assay type: ADME, organism-based; settings: in vivo, 0.5 h; method in brief: as §1
Brain [11] = assay: Biodistribution in Kunming mouse brain at 1 uCi, iv after 60 mins by gamma counting; assay type: ADME, organism-based; settings: in vivo, 1 h; method in brief: as §1
Brain [12] = assay: Biodistribution in Kunming mouse brain at 1 uCi, iv after 120 mins by gamma counting; assay type: ADME, organism-based; settings: in vivo, 2 h; method in brief: as §1
Brain [13] = assay: Biodistribution in Kunming mouse brain at 1 uCi, iv after 240 mins by gamma counting; assay type: ADME, organism-based; settings: in vivo, 4 h; method in brief: as §1
Heart [14] = assay: Biodistribution in Kunming mouse heart at 1 uCi, iv after 2 mins by gamma counting; assay type: ADME, organism-based; settings: in vivo; method in brief: as §1
Heart [15] = assay: Biodistribution in Kunming mouse heart at 1 uCi, iv after 15 mins by gamma counting; assay type: ADME, organism-based; settings: in vivo, 0.25 h; method in brief: as §1
Heart [16] = assay: Biodistribution in Kunming mouse heart at 1 uCi, iv after 30 mins by gamma counting; assay type: ADME, organism-based; settings: in vivo, 0.5 h; method in brief: as §1
Heart [17] = assay: Biodistribution in Kunming mouse heart at 1 uCi, iv after 60 mins by gamma counting; assay type: ADME, organism-based; settings: in vivo, 1 h; method in brief: as §1
Heart [18] = assay: Biodistribution in Kunming mouse heart at 1 uCi, iv after 120 mins by gamma counting; assay type: ADME, organism-based; settings: in vivo, 2 h; method in brief: as §1
Heart [19] = assay: Biodistribution in Kunming mouse heart at 1 uCi, iv after 240 mins by gamma counting; assay type: ADME, organism-based; settings: in vivo, 4 h; method in brief: as §1
Liver [20] = assay: Biodistribution in Kunming mouse liver at 1 uCi, iv after 2 mins by gamma counting; assay type: ADME, organism-based; settings: in vivo; method in brief: as §1
Liver [21] = assay: Biodistribution in Kunming mouse liver at 1 uCi, iv after 15 mins by gamma counting; assay type: ADME, organism-based; settings: in vivo, 0.25 h; method in brief: as §1
Liver [22] = assay: Biodistribution in Kunming mouse liver at 1 uCi, iv after 30 mins by gamma counting; assay type: ADME, organism-based; settings: in vivo, 0.5 h; method in brief: as §1
Liver [23] = assay: Biodistribution in Kunming mouse liver at 1 uCi, iv after 60 mins by gamma counting; assay type: ADME, organism-based; settings: in vivo, 1 h; method in brief: as §1
Liver [24] = assay: Biodistribution in Kunming mouse liver at 1 uCi, iv after 120 mins by gamma counting; assay type: ADME, organism-based; settings: in vivo, 2 h; method in brief: as §1
Liver [25] = assay: Biodistribution in Kunming mouse liver at 1 uCi, iv after 240 mins by gamma counting; assay type: ADME, organism-based; settings: in vivo, 4 h; method in brief: as §1
Spleen [26] = assay: Biodistribution in Kunming mouse spleen at 1 uCi, iv after 2 mins by gamma counting; assay type: ADME, organism-based; settings: in vivo; method in brief: as §1
Spleen [27] = assay: Biodistribution in Kunming mouse spleen at 1 uCi, iv after 15 mins by gamma counting; assay type: ADME, organism-based; settings: in vivo, 0.25 h; method in brief: as §1

COc1ccc(/C=C/C(=O)n2ccc3cc([125I])ccc32)cc1
logD [1]: 2.32 | Drug uptake (Blood [2]): 13.91 % ID/g | Drug uptake (Blood [3]): 5.82 % ID/g | Drug uptake (Blood [4]): 4.9 % ID/g | Drug uptake (Blood [5]): 3.79 % ID/g | Drug uptake (Blood [6]): 3.12 % ID/g | Drug uptake (Blood [7]): 2.78 % ID/g | Drug uptake (Brain [8]): 2.19 % ID/g | Drug uptake (Brain [9]): 2.29 % ID/g | Drug uptake (Brain [10]): 1.6 % ID/g | Drug uptake (Brain [11]): 1.04 % ID/g | Drug uptake (Brain [12]): 0.42 % ID/g | Drug uptake (Brain [13]): 0.21 % ID/g | Drug uptake (Heart [14]): 12.64 % ID/g | Drug uptake (Heart [15]): 3.52 % ID/g | Drug uptake (Heart [16]): 2.45 % ID/g | Drug uptake (Heart [17]): 1.53 % ID/g | Drug uptake (Heart [18]): 1.21 % ID/g | Drug uptake (Heart [19]): 1.17 % ID/g | Drug uptake (Liver [20]): 24.76 % ID/g | Drug uptake (Liver [21]): 18.05 % ID/g | Drug uptake (Liver [22]): 14.05 % ID/g | Drug uptake (Liver [23]): 12.3 % ID/g | Drug uptake (Liver [24]): 9.3 % ID/g | Drug uptake (Liver [25]): 7.65 % ID/g | Drug uptake (Spleen [26]): 6 % ID/g | Drug uptake (Spleen [27]): 8.04 % ID/g
